In ChEMBL document CHEMBL3792373, “Anti-methicillin resistant Staphylococcus aureus activity, synergism with oxacillin and molecular docking studies of metronidazole-triazole hybrids” (Eur J Med Chem, 2016):
Values after ≈ are worked out from the molar mass of the structure shown.

Experiments:
Type in all cases: functional
[1] = test system: Staphylococcus aureus; assay: Antimicrobial activity against methicillin-resistant Staphylococcus aureus isolate 11a after 24 hrs by agar plate dilution method
Procedure, shortened: (§1)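 Clinical MRSA isolates from axilla/nasal swabs, identified by mannitol salt agar, Gram stain and coagulase test. Agar plate dilution with compound series 0.03–128 µg/mL. Inoculum suspended in water to McFarland 0.5. Incubation 24 h at 37 °C. MIC read as the lowest level without white growth spots. Dilution series quality-controlled with S. aureus NCTC 6571.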

[2] = test system: Staphylococcus aureus; assay: Antimicrobial activity against methicillin-resistant Staphylococcus aureus isolate 3a after 24 hrs by agar plate dilution method in presence of oxacillin (1:1)
Procedure, shortened: (§2)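 Test compound and oxacillin mixed 1:1, each at 32 µg/mL in the mixture, then serially diluted into agar plates. Clinical MRSA isolates at McFarland 0.5 in water were spotted onto the plates and incubated 24 h at 37 °C. Growth was read as white spots. NCTC 6571 S. aureus served as the dilution-series control.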

[3] = test system: Staphylococcus aureus; assay: Antimicrobial activity against methicillin-resistant Staphylococcus aureus isolate 24a after 24 hrs by agar plate dilution method; procedure, shortened: as §1
[4] = test system: Staphylococcus aureus; assay: Antimicrobial activity against methicillin-resistant Staphylococcus aureus isolate 22a after 24 hrs by agar plate dilution method; procedure, shortened: as §1
[5] = test system: Staphylococcus aureus; assay: Antimicrobial activity against methicillin-resistant Staphylococcus aureus isolate 26a after 24 hrs by agar plate dilution method; procedure, shortened: as §1
[6] = test system: Staphylococcus aureus; assay: Antimicrobial activity against methicillin-resistant Staphylococcus aureus isolate 6a after 24 hrs by agar plate dilution method in presence of oxacillin (1:1)
Procedure, shortened: (§3)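 Clinical MRSA isolates, from axilla/nasal swabs and identified by mannitol salt agar, Gram stain and coagulase test. […] Inoculum adjusted to McFarland 0.5 in water. Plates incubated 24 h at 37 °C and scored for growth spots. Dilution series quality-controlled with S. aureus NCTC 6571. Combination lines used a 1:1 mixture with oxacillin.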

[7] = test system: Staphylococcus aureus; assay: Bactericidal activity against methicillin-resistant Staphylococcus aureus isolate 1a assessed as reduction in colony counts at 32 ug/ml after 4 hrs by pour plate method (reference value: 6.14 +/- 0.456 log10CFU/ml)
[8] = test system: Staphylococcus aureus; assay: Antimicrobial activity against methicillin-resistant Staphylococcus aureus isolate 2a after 24 hrs by agar plate dilution method; procedure, shortened: as §1
[9] = test system: Staphylococcus aureus; assay: Bactericidal activity against methicillin-resistant Staphylococcus aureus isolate 1a assessed as reduction in colony counts at 32 ug/ml after 24 hrs by pour plate method (reference value: 12.64 +/- 0.224 log10CFU/ml)
[10] = test system: Staphylococcus aureus; assay: Antimicrobial activity against methicillin-resistant Staphylococcus aureus isolate 24a after 24 hrs by agar plate dilution method in presence of oxacillin (1:1); procedure, shortened: as §2
[11] = test system: Staphylococcus aureus; assay: Antimicrobial activity against methicillin-resistant Staphylococcus aureus isolate 13a after 24 hrs by agar plate dilution method in presence of oxacillin (1:1); procedure, shortened: as §2
[12] = test system: Staphylococcus aureus; assay: Antimicrobial activity against methicillin-resistant Staphylococcus aureus isolate 3a after 24 hrs by agar plate dilution method; procedure, shortened: as §1
[13] = test system: Staphylococcus aureus; assay: Antimicrobial activity against methicillin-resistant Staphylococcus aureus isolate 9a after 24 hrs by agar plate dilution method in presence of oxacillin (1:1); procedure, shortened: as §3
[14] = test system: Staphylococcus aureus; assay: Antimicrobial activity against methicillin-resistant Staphylococcus aureus isolate 22a after 24 hrs by agar plate dilution method in presence of oxacillin (1:1); procedure, shortened: as §2
[15] = test system: Staphylococcus aureus; assay: Antimicrobial activity against methicillin-resistant Staphylococcus aureus isolate 7a after 24 hrs by agar plate dilution method in presence of oxacillin (1:1); procedure, shortened: as §3
[16] = test system: Staphylococcus aureus; assay: Bactericidal activity against methicillin-resistant Staphylococcus aureus isolate 1a assessed as reduction in colony counts at 32 ug/ml after 24 hrs by pour plate method in presence of oxacillin (1:1) (reference value: 12.64 +/- 0.224 log10CFU/ml)
[17] = test system: Staphylococcus aureus; assay: Antimicrobial activity against methicillin-resistant Staphylococcus aureus isolate 30a after 24 hrs by agar plate dilution method; procedure, shortened: as §1
[18] = test system: Staphylococcus aureus; assay: Antimicrobial activity against methicillin-resistant Staphylococcus aureus isolate 14a after 24 hrs by agar plate dilution method; procedure, shortened: as §1
[19] = test system: Staphylococcus aureus; assay: Antimicrobial activity against methicillin-resistant Staphylococcus aureus isolate 12a after 24 hrs by agar plate dilution method in presence of oxacillin (1:1); procedure, shortened: as §2
[20] = test system: Staphylococcus aureus; assay: Antimicrobial activity against methicillin-resistant Staphylococcus aureus isolate 23a after 24 hrs by agar plate dilution method; procedure, shortened: as §1
[21] = test system: Staphylococcus aureus; assay: Bactericidal activity against methicillin-resistant Staphylococcus aureus isolate 1a assessed as reduction in colony counts at 32 ug/ml after 16 hrs by pour plate method in presence of oxacillin (1:1) (reference value: 12.50 +/- 0.291 log10CFU/ml)
[22] = test system: Staphylococcus aureus; assay: Antimicrobial activity against methicillin-resistant Staphylococcus aureus isolate 21a after 24 hrs by agar plate dilution method in presence of oxacillin (1:1); procedure, shortened: as §2
[23] = test system: Staphylococcus aureus; assay: Antimicrobial activity against methicillin-resistant Staphylococcus aureus isolate 29a after 24 hrs by agar plate dilution method in presence of oxacillin (1:1); procedure, shortened: as §2
[24] = test system: Staphylococcus aureus; assay: Antimicrobial activity against methicillin-resistant Staphylococcus aureus isolate 1a after 24 hrs by agar plate dilution method in presence of oxacillin (1:1); procedure, shortened: as §2
[25] = test system: Staphylococcus aureus; assay: Antimicrobial activity against methicillin-resistant Staphylococcus aureus isolate 8a after 24 hrs by agar plate dilution method; procedure, shortened: as §3
[26] = test system: Staphylococcus aureus; assay: Antimicrobial activity against methicillin-resistant Staphylococcus aureus isolate 6a after 24 hrs by agar plate dilution method; procedure, shortened: as §3
[27] = test system: Staphylococcus aureus; assay: Antimicrobial activity against methicillin-resistant Staphylococcus aureus isolate 9a after 24 hrs by agar plate dilution method; procedure, shortened: as §3
[28] = test system: Staphylococcus aureus; assay: Antimicrobial activity against methicillin-resistant Staphylococcus aureus isolate 20a after 24 hrs by agar plate dilution method; procedure, shortened: as §1
[29] = test system: Staphylococcus aureus; assay: Antimicrobial activity against methicillin-resistant Staphylococcus aureus isolate 18a after 24 hrs by agar plate dilution method; procedure, shortened: as §1
[30] = test system: Staphylococcus aureus; assay: Bactericidal activity against methicillin-resistant Staphylococcus aureus isolate 1a assessed as reduction in colony counts at 32 ug/ml after 20 hrs by pour plate method (reference value: 12.73 +/- 0.223 log10CFU/ml)
[31] = test system: Staphylococcus aureus; assay: Antimicrobial activity against methicillin-resistant Staphylococcus aureus isolate 10a after 24 hrs by agar plate dilution method; procedure, shortened: as §1
[32] = test system: Staphylococcus aureus; assay: Antimicrobial activity against methicillin-resistant Staphylococcus aureus isolate 10a after 24 hrs by agar plate dilution method in presence of oxacillin (1:1); procedure, shortened: as §2
[33] = test system: Staphylococcus aureus; assay: Antimicrobial activity against methicillin-resistant Staphylococcus aureus isolate 16a after 24 hrs by agar plate dilution method; procedure, shortened: as §1
[34] = test system: Staphylococcus aureus; assay: Antimicrobial activity against methicillin-resistant Staphylococcus aureus isolate 11a after 24 hrs by agar plate dilution method in presence of oxacillin (1:1); procedure, shortened: as §2
[35] = test system: Staphylococcus aureus; assay: Antimicrobial activity against methicillin-resistant Staphylococcus aureus isolate 5a after 24 hrs by agar plate dilution method; procedure, shortened: as §3
[36] = test system: Staphylococcus aureus; assay: Antimicrobial activity against methicillin-resistant Staphylococcus aureus isolate 27a after 24 hrs by agar plate dilution method; procedure, shortened: as §1
[37] = test system: Staphylococcus aureus; assay: Antimicrobial activity against methicillin-resistant Staphylococcus aureus isolate 26a after 24 hrs by agar plate dilution method in presence of oxacillin (1:1); procedure, shortened: as §2
[38] = test system: Staphylococcus aureus; assay: Antimicrobial activity against methicillin-resistant Staphylococcus aureus isolate 12a after 24 hrs by agar plate dilution method; procedure, shortened: as §1
[39] = test system: Staphylococcus aureus; assay: Bactericidal activity against methicillin-resistant Staphylococcus aureus isolate 1a assessed as reduction in colony counts at 32 ug/ml after 20 hrs by pour plate method in presence of oxacillin (1:1) (reference value: 12.73 +/- 0.223 log10CFU/ml)

Cc1ncc([N+](=O)[O-])n1CCn1cc(COc2c(Cl)cccc2Cl)nn1
MIC [1]: 16 mg/L (≈ 40.3 µM)
MIC [2]: 1 mg/L
MIC [3]: > 128 mg/L
MIC [4]: > 128 mg/L
MIC [5]: 64 mg/L (≈ 161 µM)
MIC [6]: 1 mg/L
Activity [7]: 5.65 log10CFU/ml
MIC [8]: 4 mg/L (≈ 10.1 µM)
Activity [9]: 5.84 log10CFU/ml
MIC [10]: 4 mg/L
MIC [11]: 4 mg/L
MIC [12]: 4 mg/L (≈ 10.1 µM)
MIC [13]: 2 mg/L
MIC [14]: 4 mg/L
MIC [15]: 1 mg/L
Activity [16]: 5.6 log10CFU/ml
MIC [17]: 64 mg/L (≈ 161 µM)
MIC [18]: > 128 mg/L
MIC [19]: 2 mg/L
MIC [20]: > 128 mg/L
Activity [21]: 4.52 log10CFU/ml
MIC [22]: 1 mg/L
MIC [23]: 4 mg/L
MIC [24]: 1 mg/L
MIC [25]: 4 mg/L (≈ 10.1 µM)
MIC [26]: 4 mg/L (≈ 10.1 µM)
MIC [27]: 8 mg/L (≈ 20.1 µM)
MIC [28]: > 128 mg/L
MIC [29]: 32 mg/L (≈ 80.6 µM)
Activity [30]: 5.57 log10CFU/ml
MIC [31]: > 128 mg/L
MIC [32]: 2 mg/L
MIC [33]: 32 mg/L (≈ 80.6 µM)
MIC [34]: 1 mg/L
MIC [35]: 4 mg/L (≈ 10.1 µM)
MIC [36]: 64 mg/L (≈ 161 µM)
MIC [37]: 4 mg/L
MIC [38]: 32 mg/L (≈ 80.6 µM)
Activity [39]: 5.26 log10CFU/ml
